Measurements from ChEMBL document CHEMBL1146122, “Neuropeptide Y (NPY) Y4 receptor selective agonists based on NPY(32-36): development of an anorectic Y4 receptor selective agonist with picomolar affinity” (J Med Chem, 2006).
Positions of bridges follow the written chain, without caps; N, C: chain ends. Non-standard residues stand in square brackets, D forms with d. Residues, ends and D or L forms follow the SMILES beside them. Chains are numbered I, II in the order given. Nva = CCC[C@H](N)C(=O)O

How the values were obtained:
[1] = target: T1, Neuropeptide Y receptor type 1 (Homo sapiens, UniProt P25929); assay: Agonist activity at human NPY1 receptor in CHO cells by inhibition of forskolin-stimulated cAMP synthesis; assay type: functional, cell-based
T1 sequence (P25929 whole entry): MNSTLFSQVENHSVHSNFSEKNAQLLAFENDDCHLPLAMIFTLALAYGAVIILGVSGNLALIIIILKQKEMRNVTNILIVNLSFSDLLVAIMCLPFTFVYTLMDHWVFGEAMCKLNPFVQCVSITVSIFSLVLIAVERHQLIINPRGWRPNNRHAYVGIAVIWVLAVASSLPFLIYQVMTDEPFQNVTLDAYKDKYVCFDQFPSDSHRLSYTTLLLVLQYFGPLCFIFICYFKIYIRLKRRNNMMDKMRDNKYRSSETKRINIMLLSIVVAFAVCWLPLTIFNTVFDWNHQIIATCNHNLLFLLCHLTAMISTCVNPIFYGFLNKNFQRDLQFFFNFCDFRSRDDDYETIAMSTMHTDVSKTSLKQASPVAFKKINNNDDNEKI

[2] = target: T2, Neuropeptide Y receptor type 4 (Homo sapiens, UniProt P50391); assay: Displacement of [125I]hPP from human NPY4 receptor expressed in CHO cells; assay type: cell-based
T2 sequence (P50391 whole entry): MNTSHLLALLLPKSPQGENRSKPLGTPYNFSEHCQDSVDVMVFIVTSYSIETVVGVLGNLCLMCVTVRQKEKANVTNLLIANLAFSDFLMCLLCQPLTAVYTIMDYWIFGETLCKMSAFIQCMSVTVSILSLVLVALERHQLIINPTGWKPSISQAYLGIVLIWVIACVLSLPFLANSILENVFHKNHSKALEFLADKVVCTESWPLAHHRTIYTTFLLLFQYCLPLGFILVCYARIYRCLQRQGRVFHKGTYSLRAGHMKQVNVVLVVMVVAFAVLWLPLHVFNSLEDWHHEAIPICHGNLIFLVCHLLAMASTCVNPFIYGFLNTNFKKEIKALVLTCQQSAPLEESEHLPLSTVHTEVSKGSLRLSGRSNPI
Outline: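 Y4 binding used membranes from CHO cells stably expressing cloned human Y4, with 125I-PP as radioligand. Competing peptides were tested over a range of concentrations in 50 mM HEPES pH 7.3, 0.1% BSA, 2.5 mM CaCl2 and 1 mM MgCl2 for 90 min at room temperature. Separation was by filtration and γ-counting. Nonspecific binding was taken with 1 µM PP. Duplicate points, three experiments, nonlinear regression.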

[3] = target: T1, Neuropeptide Y receptor type 1; assay: Displacement of […] from human NPY1 receptor expressed in CHO cells; assay type: cell-based
Outline: (§1)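 Competition binding on membranes (5-10 µg protein) from CHO cells stably expressing human Y1, Y2 or rat-human hybrid Y5 receptors. Radioligand 0.2 nM 125I-PYY, incubated with a range of peptide concentrations in 50 mM HEPES pH 7.3, 0.1% BSA, 2.5 mM CaCl2 and 1 mM MgCl2 for 90 min at room temperature. Bound ligand separated on PEI-treated glass fibre filters, washed with PBS and γ-counted. 1 µM NPY defined nonspecific binding. Duplicate points, three experiments, nonlinear regression.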

[4] = target: T3, Neuropeptide Y receptor type 2 (Homo sapiens, UniProt P49146); assay: Displacement of […] from human NPY2 receptor expressed in CHO cells; assay type: cell-based; outline: as §1
T3 sequence (P49146 whole entry): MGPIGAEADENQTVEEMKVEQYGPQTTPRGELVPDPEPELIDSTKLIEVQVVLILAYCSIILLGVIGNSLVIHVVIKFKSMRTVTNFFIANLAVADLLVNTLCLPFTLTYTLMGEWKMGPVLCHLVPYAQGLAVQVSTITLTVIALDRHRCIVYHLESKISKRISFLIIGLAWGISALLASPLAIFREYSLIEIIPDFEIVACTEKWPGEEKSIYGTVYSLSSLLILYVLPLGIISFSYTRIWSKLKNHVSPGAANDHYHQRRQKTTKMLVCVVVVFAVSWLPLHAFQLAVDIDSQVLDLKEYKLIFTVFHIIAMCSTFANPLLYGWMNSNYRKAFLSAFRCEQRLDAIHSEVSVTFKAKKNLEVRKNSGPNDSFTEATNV

[5] = Displacement of […] from rat-human hybrid NPY5 receptor expressed in CHO cells; assay type: cell-based; outline: as §1
[6] = target: T2, Neuropeptide Y receptor type 4; assay: Agonist activity at human NPY4 receptor in CHO cells by inhibition of forskolin-stimulated cAMP synthesis
Homo sapiens [7] = species on record: Homo sapiens; assay: Selectivity for human NPY4 over NPY1 receptor
Homo sapiens [8] = species on record: Homo sapiens; assay: Selectivity for human NPY4 over NPY2 receptor
[9] = Selectivity for human NPY4 over rat-human hybrid NPY5 receptor
[10] = target: T4, Neuropeptide Y receptor type 1 (Homo sapiens) (UniProt P25929); assay: Antagonist activity against human NPY1 receptor in CHO cells by inhibition of forskolin-stimulated cAMP synthesis; assay type: functional, cell-based
T4 sequence (whole entry): T1 sequence (P25929 whole entry)

EC50 [1] [nM] | Ki [2] [nM] | Ki [3] [nM] | Ki [4] [nM] | EC50 [6] [nM] | Selectivity ratio (Homo sapiens [7]) | Selectivity ratio (Homo sapiens [8]) | Selectivity ratio [9] | Kb [10] [nM] | Compound | Ki [5] [nM]
– | 4.3 | 120 | 310 | 200 | – | – | – | – | CCC[C@H](NC(=O)[C@H](CCCN=C(N)N)NC(=O)[C@H](Cc1c[nH]c2ccccc12)NC(=O)[C@@H](N)CCC[C@H](N)C(=O)N[C@@H](Cc1c[nH]c2ccccc12)C(=O)N[C@@H](CCCN=C(N)N)C(=O)N[C@@H](CCC)C(=O)N[C@@H](CCCN=C(N)N)C(=O)N[C@@H](Cc1ccc(O)cc1)C(N)=O)C(=O)N[C@@H](CCCN=C(N)N)C(=O)N[C@@H](Cc1ccc(O)cc1)C(N)=O (stereo in doubt; 2A) [listing 1 of 2 here] | 2160
– | – | – | – | – | 30 | 70 | 500 | – | CCC[C@H](NC(=O)[C@H](CCCN=C(N)N)NC(=O)[C@H](Cc1c[nH]c2ccccc12)NC(=O)[C@@H](N)CCC[C@H](N)C(=O)N[C@@H](Cc1c[nH]c2ccccc12)C(=O)N[C@@H](CCCN=C(N)N)C(=O)N[C@@H](CCC)C(=O)N[C@@H](CCCN=C(N)N)C(=O)N[C@@H](Cc1ccc(O)cc1)C(N)=O)C(=O)N[C@@H](CCCN=C(N)N)C(=O)N[C@@H](Cc1ccc(O)cc1)C(N)=O (stereo in doubt; 2A) [listing 2 of 2 here] | –
– | 4.1 | 140 | 260 | 220 | – | – | – | – | CCC[C@H](NC(=O)[C@H](CCCN=C(N)N)NC(=O)[C@H](Cc1c[nH]c2ccccc12)NC(=O)[C@@H](N)CCC[C@H](N)C(=O)N[C@@H](Cc1c[nH]c2ccccc12)C(=O)N[C@@H](CCCN=C(N)N)C(=O)N[C@@H](CCC)C(=O)N[C@@H](CCCN=C(N)N)C(=O)N[C@@H](Cc1ccc(O)cc1)C(N)=O)C(=O)N[C@@H](CCCN=C(N)N)C(=O)N[C@@H](Cc1ccc(O)cc1)C(N)=O (stereo in doubt; 2B) [listing 1 of 2 here] | 2280
– | – | – | – | – | 40 | 60 | 550 | – | CCC[C@H](NC(=O)[C@H](CCCN=C(N)N)NC(=O)[C@H](Cc1c[nH]c2ccccc12)NC(=O)[C@@H](N)CCC[C@H](N)C(=O)N[C@@H](Cc1c[nH]c2ccccc12)C(=O)N[C@@H](CCCN=C(N)N)C(=O)N[C@@H](CCC)C(=O)N[C@@H](CCCN=C(N)N)C(=O)N[C@@H](Cc1ccc(O)cc1)C(N)=O)C(=O)N[C@@H](CCCN=C(N)N)C(=O)N[C@@H](Cc1ccc(O)cc1)C(N)=O (stereo in doubt; 2B) [listing 2 of 2 here] | –
1410 | 2 | 80 | 530 | 370 | – | – | – | – | CCC[C@H](NC(=O)[C@H](CCCN=C(N)N)NC(=O)[C@H](Cc1c[nH]c2ccccc12)NC(=O)[C@@H](N)CCCC[C@H](N)C(=O)N[C@@H](Cc1c[nH]c2ccccc12)C(=O)N[C@@H](CCCN=C(N)N)C(=O)N[C@@H](CCC)C(=O)N[C@@H](CCCN=C(N)N)C(=O)N[C@@H](Cc1ccc(O)cc1)C(N)=O)C(=O)N[C@@H](CCCN=C(N)N)C(=O)N[C@@H](Cc1ccc(O)cc1)C(N)=O (stereo in doubt; 4B) [listing 1 of 2 here] | 280
– | – | – | – | – | 40 | 270 | 140 | – | CCC[C@H](NC(=O)[C@H](CCCN=C(N)N)NC(=O)[C@H](Cc1c[nH]c2ccccc12)NC(=O)[C@@H](N)CCCC[C@H](N)C(=O)N[C@@H](Cc1c[nH]c2ccccc12)C(=O)N[C@@H](CCCN=C(N)N)C(=O)N[C@@H](CCC)C(=O)N[C@@H](CCCN=C(N)N)C(=O)N[C@@H](Cc1ccc(O)cc1)C(N)=O)C(=O)N[C@@H](CCCN=C(N)N)C(=O)N[C@@H](Cc1ccc(O)cc1)C(N)=O (stereo in doubt; 4B) [listing 2 of 2 here] | –

More lines, now with the values behind:

Compound | EC50 [1] [nM] | Ki [2] [nM] | Ki [3] [nM] | Ki [4] [nM] | EC50 [6] [nM] | Selectivity ratio (Homo sapiens [7]) | Selectivity ratio (Homo sapiens [8]) | Selectivity ratio [9] | Kb [10] [nM] | Ki [5] [nM]
CC(C)C[C@H](NC(=O)[C@H](CCCN=C(N)N)NC(=O)[C@H](Cc1ccc(O)cc1)NC(=O)[C@@H](N)CCCC[C@H](N)C(=O)N[C@@H](Cc1ccc(O)cc1)C(=O)N[C@@H](CCCN=C(N)N)C(=O)N[C@@H](CC(C)C)C(=O)N[C@@H](CCCN=C(N)N)C(=O)N[C@@H](Cc1ccc(O)cc1)C(N)=O)C(=O)N[C@@H](CCCN=C(N)N)C(=O)N[C@@H](Cc1ccc(O)cc1)C(N)=O | 240 | 0.05 | 7.5 | 890 | 14.8 | – | – | – | – | > 1000
CCC[C@H](NC(=O)[C@H](CCCN=C(N)N)NC(=O)[C@H](Cc1c[nH]c2ccccc12)NC(=O)[C@@H](N)CC[C@H](N)C(=O)N[C@@H](Cc1c[nH]c2ccccc12)C(=O)N[C@@H](CCCN=C(N)N)C(=O)N[C@@H](CCC)C(=O)N[C@@H](CCCN=C(N)N)C(=O)N[C@@H](Cc1ccc(O)cc1)C(N)=O)C(=O)N[C@@H](CCCN=C(N)N)C(=O)N[C@@H](Cc1ccc(O)cc1)C(N)=O | – | 4.2 | 140 | 360 | 460 | 34 | 85 | 78 | – | 330
CCC[C@H](NC(=O)[C@H](CCCN=C(N)N)NC(=O)[C@H](Cc1c[nH]c2ccccc12)NC(=O)[C@H](Cc1ccc(O)cc1)NC(=O)[C@H](CCCN=C(N)N)NC(=O)[C@H](CCC)NC(=O)[C@H](CCCN=C(N)N)NC(=O)[C@@H](N)Cc1c[nH]c2ccccc12)C(=O)N[C@@H](CCCN=C(N)N)C(=O)N[C@@H](Cc1ccc(O)cc1)C(N)=O (H-WR[Nva]RYWR[Nva]RY-NH2) | – | 5.3 | 220 | 1050 | 290 | 50 | 200 | 50 | 320 | 250
CCC[C@H](NC(=O)[C@H](CCCN=C(N)N)NC(=O)[C@H](Cc1c[nH]c2ccccc12)NC(=O)[C@@H](N)CSSC[C@H](N)C(=O)N[C@@H](Cc1c[nH]c2ccccc12)C(=O)N[C@@H](CCCN=C(N)N)C(=O)N[C@@H](CCC)C(=O)N[C@@H](CCCN=C(N)N)C(=O)N[C@@H](Cc1ccc(O)cc1)C(N)=O)C(=O)N[C@@H](CCCN=C(N)N)C(=O)N[C@@H](Cc1ccc(O)cc1)C(N)=O (I: H-CWR[Nva]RY-NH2 / II: H-CWR[Nva]RY-NH2; disulfide I:1-II:1) | – | – | – | – | – | 10 | 110 | 30 | 1730 | 770
CCC[C@H](NC(=O)[C@H](CCCNC(=N)N)NC(=O)[C@H](Cc1c[nH]c2ccccc12)NC(=O)[C@@H](N)CSSC[C@H](N)C(=O)N[C@@H](Cc1c[nH]c2ccccc12)C(=O)N[C@@H](CCCNC(=N)N)C(=O)N[C@@H](CCC)C(=O)N[C@@H](CCCNC(=N)N)C(=O)N[C@@H](Cc1ccc(O)cc1)C(N)=O)C(=O)N[C@@H](CCCNC(=N)N)C(=O)N[C@@H](Cc1ccc(O)cc1)C(N)=O (I: H-CWR[Nva]RY-NH2 / II: H-CWR[Nva]RY-NH2; disulfide I:1-II:1) | – | 30 | 340 | > 3000 | 570 | – | – | – | – | –
CCC[C@H](NC(=O)[C@H](CCCN=C(N)N)NC(=O)[C@H](Cc1c[nH]c2ccccc12)NC(=O)[C@@H](N)CCCC[C@H](N)C(=O)N[C@@H](Cc1c[nH]c2ccccc12)C(=O)N[C@@H](CCCN=C(N)N)C(=O)N[C@@H](CCC)C(=O)N[C@@H](CCCN=C(N)N)C(=O)N[C@@H](Cc1ccc(O)cc1)C(N)=O)C(=O)N[C@@H](CCCN=C(N)N)C(=O)N[C@@H](Cc1ccc(O)cc1)C(N)=O (stereo in doubt; 4A) [listing 1 of 2 here] | – | 4.1 | 90 | 390 | 430 | – | – | – | – | 120
CCC[C@H](NC(=O)[C@H](CCCN=C(N)N)NC(=O)[C@H](Cc1c[nH]c2ccccc12)NC(=O)[C@@H](N)CCCC[C@H](N)C(=O)N[C@@H](Cc1c[nH]c2ccccc12)C(=O)N[C@@H](CCCN=C(N)N)C(=O)N[C@@H](CCC)C(=O)N[C@@H](CCCN=C(N)N)C(=O)N[C@@H](Cc1ccc(O)cc1)C(N)=O)C(=O)N[C@@H](CCCN=C(N)N)C(=O)N[C@@H](Cc1ccc(O)cc1)C(N)=O (stereo in doubt; 4A) [listing 2 of 2 here] | – | – | – | – | – | 20 | 100 | 30 | – | –
